Laboratory results as given in ChEMBL document CHEMBL1153726, “Synthesis and anticancer activity of sclerophytin-inspired hydroisobenzofurans” (Bioorg Med Chem Lett, 2009).

Experiments:
SK-MEL-2 = experiment: Growth inhibition of human SK-MEL-2 cells at 10 uM after 96 hrs by MTT assay; type: functional; parameters: scale not given: the % may be the effect or the level left
BT-549 = experiment: Growth inhibition of human BT549 cells at 10 uM after 96 hrs by MTT assay; type: functional; parameters: scale not given: the % may be the effect or the level left
PC-3 = experiment: Growth inhibition of human PC3 cells at 10 uM after 96 hrs by MTT assay; type: functional; parameters: scale not given: the % may be the effect or the level left
RXF 393 = experiment: Growth inhibition of human RXF393 cells at 10 uM after 96 hrs by MTT assay; type: functional; parameters: scale not given: the % may be the effect or the level left
HCC 2998 = experiment: Growth inhibition of human HCC2998 cells at 10 uM after 96 hrs by MTT assay; type: functional; parameters: scale not given: the % may be the effect or the level left
UACC-62 = experiment: Growth inhibition of human UACC62 cells at 10 uM after 96 hrs by MTT assay; type: functional; parameters: scale not given: the % may be the effect or the level left
EKVX = experiment: Growth inhibition of human EKVX cells at 10 uM after 96 hrs by MTT assay; type: functional; parameters: scale not given: the % may be the effect or the level left
HCT-15 = experiment: Growth inhibition of human HCT15 cells at 10 uM after 96 hrs by MTT assay; type: functional; parameters: scale not given: the % may be the effect or the level left
OVCAR-3 = experiment: Growth inhibition of human OVCAR-3 cells at 10 uM after 96 hrs by MTT assay; type: functional; parameters: scale not given: the % may be the effect or the level left
M14 = experiment: Growth inhibition of human M14 cells at 10 uM after 96 hrs by MTT assay; type: functional; parameters: scale not given: the % may be the effect or the level left
NCI-H226 = experiment: Growth inhibition of human NCI-H226 cells at 10 uM after 96 hrs by MTT assay; type: functional; parameters: scale not given: the % may be the effect or the level left
COLO 205 = experiment: Growth inhibition of human COLO205 cells at 10 uM after 96 hrs by MTT assay; type: functional; parameters: scale not given: the % may be the effect or the level left
[1] = Growth inhibition of human Hs 578T cells at 10 uM after 96 hrs by MTT assay; type: functional; parameters: scale not given: the % may be the effect or the level left
CCRF-CEM = experiment: Growth inhibition of human CCRF-CEM cells at 10 uM after 96 hrs by MTT assay; type: functional; parameters: scale not given: the % may be the effect or the level left
SK-MEL-5 = experiment: Growth inhibition of human SK-MEL-5 cells at 10 uM after 96 hrs by MTT assay; type: functional; parameters: scale not given: the % may be the effect or the level left
SN12C = experiment: Growth inhibition of human SN12C cells at 10 uM after 96 hrs by MTT assay; type: functional; parameters: scale not given: the % may be the effect or the level left
HOP-62 = experiment: Growth inhibition of human HOP62 cells at 10 uM after 96 hrs by MTT assay; type: functional; parameters: scale not given: the % may be the effect or the level left
TK-10 = experiment: Growth inhibition of human TK10 cells at 10 uM after 96 hrs by MTT assay; type: functional; parameters: scale not given: the % may be the effect or the level left
MDA-MB-231 = experiment: Growth inhibition of human MDA-MB-231 cells at 10 uM after 96 hrs by MTT assay; type: functional; parameters: scale not given: the % may be the effect or the level left
NCI-H522 = experiment: Growth inhibition of human NCI-H522 cells at 10 uM after 96 hrs by MTT assay; type: functional; parameters: scale not given: the % may be the effect or the level left
OVCAR-4 = experiment: Growth inhibition of human OVCAR4 cells at 10 uM after 96 hrs by MTT assay; type: functional; parameters: scale not given: the % may be the effect or the level left
Malme-3M = experiment: Growth inhibition of human MALME-3M cells at 10 uM after 96 hrs by MTT assay; type: functional; parameters: scale not given: the % may be the effect or the level left
HOP-92 = experiment: Growth inhibition of human HOP92 cells at 10 uM after 96 hrs by MTT assay; type: functional; parameters: scale not given: the % may be the effect or the level left
MOLT-4 = experiment: Growth inhibition of human MOLT4 cells at 10 uM after 96 hrs by MTT assay; type: functional; parameters: scale not given: the % may be the effect or the level left
NCI/ADR-RES = experiment: Growth inhibition of human NCI/ADR-RES cells at 10 uM after 96 hrs by MTT assay; type: functional; parameters: scale not given: the % may be the effect or the level left
SR = experiment: Growth inhibition of human SR cells at 10 uM after 96 hrs by MTT assay; type: functional; parameters: scale not given: the % may be the effect or the level left
IGROV-1 = experiment: Growth inhibition of human IGROV1 cells at 10 uM after 96 hrs by MTT assay; type: functional; parameters: scale not given: the % may be the effect or the level left
HT-29 = experiment: Growth inhibition of human HT-29 cells at 10 uM after 96 hrs by MTT assay; type: functional; parameters: scale not given: the % may be the effect or the level left
A498 = experiment: Growth inhibition of human A498 cells at 10 uM after 96 hrs by MTT assay; type: functional; parameters: scale not given: the % may be the effect or the level left
A549 = experiment: Growth inhibition of human A549 cells at 10 uM after 96 hrs by MTT assay; type: functional; parameters: scale not given: the % may be the effect or the level left
OVCAR-8 = experiment: Growth inhibition of human OVCAR8 cells at 10 uM after 96 hrs by MTT assay; type: functional; parameters: scale not given: the % may be the effect or the level left
SW-620 = experiment: Growth inhibition of human SW620 cells at 10 uM after 96 hrs by MTT assay; type: functional; parameters: scale not given: the % may be the effect or the level left
SNB-19 = experiment: Growth inhibition of human SNB19 cells at 10 uM after 96 hrs by MTT assay; type: functional; parameters: scale not given: the % may be the effect or the level left
U-251 = experiment: Growth inhibition of human U251 cells at 10 uM after 96 hrs by MTT assay; type: functional; parameters: scale not given: the % may be the effect or the level left
[2] = Antitumor activity against human KB3 cells after 96 hrs by MTT assay; type: functional, cell-based; conditions: KB3, 96 h
Procedure, shortened: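 Human KB-3 carcinoma cells exposed to increasing compound concentrations; viability read by MTT colorimetric assay after 96 h. Values are means of triplicate assays, expressed relative to untreated controls.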

[3] = Growth inhibition of human RPMI8266 cells at 10 uM after 96 hrs by MTT assay; type: functional; parameters: scale not given: the % may be the effect or the level left
SNB-75 = experiment: Growth inhibition of human SNB75 cells at 10 uM after 96 hrs by MTT assay; type: functional; parameters: scale not given: the % may be the effect or the level left
DU-145 = experiment: Growth inhibition of human DU145 cells at 10 uM after 96 hrs by MTT assay; type: functional; parameters: scale not given: the % may be the effect or the level left
MDA-MB-435 = experiment: Growth inhibition of human MDA-MB-435 cells at 10 uM after 96 hrs by MTT assay; type: functional; parameters: scale not given: the % may be the effect or the level left
SF-295 = experiment: Growth inhibition of human SF295 cells at 10 uM after 96 hrs by MTT assay; type: functional; parameters: scale not given: the % may be the effect or the level left
ACHN = experiment: Growth inhibition of human ACHN cells at 10 uM after 96 hrs by MTT assay; type: functional; parameters: scale not given: the % may be the effect or the level left
T47D = experiment: Growth inhibition of human T47D cells at 10 uM after 96 hrs by MTT assay; type: functional; parameters: scale not given: the % may be the effect or the level left
MCF7 = experiment: Growth inhibition of human MCF7 cells at 10 uM after 96 hrs by MTT assay; type: functional; parameters: scale not given: the % may be the effect or the level left
SK-OV-3 = experiment: Growth inhibition of human SKOV3 cells at 10 uM after 96 hrs by MTT assay; type: functional; parameters: scale not given: the % may be the effect or the level left
HL-60(TB) = experiment: Growth inhibition of human HL-60(TB) cells at 10 uM after 96 hrs by MTT assay; type: functional; parameters: scale not given: the % may be the effect or the level left
NCI-H460 = experiment: Growth inhibition of human NCI-H460 cells at 10 uM after 96 hrs by MTT assay; type: functional; parameters: scale not given: the % may be the effect or the level left
SK-MEL-28 = experiment: Growth inhibition of human SK-MEL-28 cells at 10 uM after 96 hrs by MTT assay; type: functional; parameters: scale not given: the % may be the effect or the level left
NCI-H23 = experiment: Growth inhibition of human NCI-H23 cells at 10 uM after 96 hrs by MTT assay; type: functional; parameters: scale not given: the % may be the effect or the level left
SF-268 = experiment: Growth inhibition of human SF268 cells at 10 uM after 96 hrs by MTT assay; type: functional; parameters: scale not given: the % may be the effect or the level left
OVCAR-5 = experiment: Growth inhibition of human OVCAR5 cells at 10 uM after 96 hrs by MTT assay; type: functional; parameters: scale not given: the % may be the effect or the level left
UO-31 = experiment: Growth inhibition of human UO31 cells at 10 uM after 96 hrs by MTT assay; type: functional; parameters: scale not given: the % may be the effect or the level left
HCT-116 = experiment: Growth inhibition of human HCT116 cells at 10 uM after 96 hrs by MTT assay; type: functional; parameters: scale not given: the % may be the effect or the level left
786-0 = experiment: Growth inhibition of human 786-0 cells at 10 uM after 96 hrs by MTT assay; type: functional; parameters: scale not given: the % may be the effect or the level left
SF-539 = experiment: Growth inhibition of human SF539 cells at 10 uM after 96 hrs by MTT assay; type: functional; parameters: scale not given: the % may be the effect or the level left
UACC-257 = experiment: Growth inhibition of human UACC257 cells at 10 uM after 96 hrs by MTT assay; type: functional; parameters: scale not given: the % may be the effect or the level left
KM12 = experiment: Growth inhibition of human KM12 cells at 10 uM after 96 hrs by MTT assay; type: functional; parameters: scale not given: the % may be the effect or the level left
MDA-MB-468 = experiment: Growth inhibition of human MDA-MB-468 cells at 10 uM after 96 hrs by MTT assay; type: functional; parameters: scale not given: the % may be the effect or the level left
LOX IMVI = experiment: Growth inhibition of human LOXIMVI cells at 10 uM after 96 hrs by MTT assay; type: functional; parameters: scale not given: the % may be the effect or the level left
K562 = experiment: Growth inhibition of human K562 cells at 10 uM after 96 hrs by MTT assay; type: functional; parameters: scale not given: the % may be the effect or the level left
NCI-H322M = experiment: Growth inhibition of human NCI-H322M cells at 10 uM after 96 hrs by MTT assay; type: functional; parameters: scale not given: the % may be the effect or the level left

C=C(C)[C@H]1CC(=O)C(C)=C2[C@@H](C(=O)OCC)O[C@@H](c3ccc(Cl)cc3Cl)[C@@H]21
Activity (SK-MEL-2): 39.43%
Activity (BT-549): 41.32%
Activity (PC-3): 44.34%
Activity (RXF 393): 69.05%
Activity (HCC 2998): 107.11%
Activity (UACC-62): 45.44%
Activity (EKVX): 69.98%
Activity (HCT-15): 71.15%
Activity (OVCAR-3): 72.74%
Activity (M14): 78.49%
Activity (NCI-H226): 81.04%
Activity (COLO 205): 94.54%
Activity [1]: 78.32%
Activity (CCRF-CEM): 19.48%
Activity (SK-MEL-5): 52.4%
Activity (SN12C): 94.13%
Activity (HOP-62): 84.64%
Activity (TK-10): 98.26%
Activity (MDA-MB-231): 76.61%
Activity (NCI-H522): 9.23%
Activity (OVCAR-4): 65.97%
Activity (Malme-3M): 84.13%
Activity (HOP-92): 49.8%
Activity (MOLT-4): 17.98%
Activity (NCI/ADR-RES): 74.31%
Activity (SR): 12.69%
Activity (IGROV-1): 80.84%
Activity (HT-29): 66.3%
Activity (A498): 82.29%
Activity (A549): 41.04%
Activity (OVCAR-8): 81.47%
Activity (SW-620): 72.54%
Activity (SNB-19): 89.23%
Activity (U-251): 53.44%
IC50 [2]: 3 µM
Activity [3]: -4.6%
Activity (SNB-75): 50.59%
Activity (DU-145): 83.07%
Activity (MDA-MB-435): 48.5%
Activity (SF-295): 88.75%
Activity (ACHN): 89.8%
Activity (T47D): 40.94%
Activity (MCF7): 62.06%
Activity (SK-OV-3): 103.67%
Activity (HL-60(TB)): -31.34%
Activity (NCI-H460): 58.73%
Activity (SK-MEL-28): 98.82%
Activity (NCI-H23): 65.8%
Activity (SF-268): 78.47%
Activity (OVCAR-5): 119.16%
Activity (UO-31): 121.05%
Activity (HCT-116): 42.99%
Activity (786-0): 84.02%
Activity (SF-539): 76.69%
Activity (UACC-257): 51.65%
Activity (KM12): 63.13%
Activity (MDA-MB-468): 13.57%
Activity (LOX IMVI): 66.98%
Activity (K562): 25.32%
Activity (NCI-H322M): 92.62%

C=C(C)[C@H]1CC=C(C)[C@@]2(O)[C@@H]1[C@H](c1ccccn1)O[C@@H]2C(=O)OC
IC50 [2]: 100 µM

C=C(C)[C@H]1CC=C(C)[C@@]2(O)[C@@H]1[C@H](c1ccccc1Br)O[C@@H]2C(=O)OCC
IC50 [2]: 20 µM

C=C(C)[C@H]1CC=C(C)[C@@]2(O)[C@@H]1[C@H](c1cccc(Cl)c1Cl)O[C@@H]2C(=O)OCC
IC50 [2]: 5 µM

C=C(C)[C@H]1CC(=O)C(C)=C2[C@@H](C(=O)OCC)O[C@@H](c3ccccc3Br)[C@@H]21
IC50 [2]: 70 µM
